For 11 molecules, MIC results are on record in ChEMBL document CHEMBL4814057, “4-4-(Anilinomethyl)-3-[4-(trifluoromethyl)phenyl]-1H-pyrazol-1-ylbenzoic acid derivatives as potent anti-gram-positive bacterial agents” (Eur J Med Chem, 2021).

Converted amounts (≈) assume the structure as drawn.

The MIC is the lowest concentration found to suppress growth.

One test concerns Bacillus subtilis. Nature of the test: Antimicrobial activity against Bacillus subtilis ATCC 6623 assessed as bacterial growth inhibitions by CLSI protocol based microdilution method. It is filed as functional. A digest of the protocol: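 Broth microdilution starting at 50 µg/ml with 2-fold serial dilutions; run in triplicate.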
In a further test the test system is Enterococcus faecalis. Nature of the test: Antimicrobial activity against vancomycin-susceptible Enterococcus faecalis ATCC 29212 assessed as bacterial growth inhibitions by CLSI protocol based microdilution method. A general note: Dilution methods test growth across graded concentrations, often in twofold steps.
Test [1] deals with Staphylococcus epidermidis. Put plainly: Antimicrobial activity against methicillin-resistant Staphylococcus epidermidis ATCC 700296 assessed as bacterial growth inhibitions by CLSI protocol based microdilution method. It is filed as functional.
The test system of test [2] is Staphylococcus aureus. Put plainly: Antimicrobial activity against methicillin-resistant Staphylococcus aureus ATCC 33591 assessed as bacterial growth inhibitions by CLSI protocol based microdilution method. It counts as functional.
The subject of test [3] is Staphylococcus aureus. Put plainly: Antimicrobial activity against antibiotic-resistant Staphylococcus aureus BM-2312 assessed as bacterial growth inhibitions by CLSI protocol based microdilution method. It counts as functional.
In test [4] the test system is Staphylococcus aureus. Nature of the test: Antimicrobial activity against methicillin-resistant Staphylococcus aureus ATCC 33592 assessed as bacterial growth inhibitions by CLSI protocol based microdilution method. It counts as functional.
Test [5] has as its system Staphylococcus aureus. Put plainly: Antimicrobial activity against methicillin-resistant Staphylococcus aureus ATCC 700699 assessed as bacterial growth inhibitions by CLSI protocol based microdilution method. It is filed as functional.
In test [6] the test system is Staphylococcus aureus. Nature of the test: Antimicrobial activity against methicillin-susceptible Staphylococcus aureus ATCC 25923 assessed as bacterial growth inhibitions by CLSI protocol based microdilution method. It is filed as functional.
For the next test, the system named is Enterococcus faecium. Nature of the test: Antimicrobial activity against vancomycin-resistant Enterococcus faecium ATCC 700221 assessed as bacterial growth inhibitions by CLSI protocol based microdilution method. It is filed as functional.

In the case of `O=C(O)c1ccc(-n2cc(CNc3cc(C(F)(F)F)cc(C(F)(F)F)c3)c(-c3ccc(C(F)(F)F)cc3)n2)cc1`, the MIC with Bacillus subtilis was found to be 0.78 µg/mL (≈ 1.36 µM); in the test with Enterococcus faecalis it was 0.78 µg/mL (≈ 1.36 µM); in [1] it was 1.56 µg/mL (≈ 2.72 µM); in the test on Staphylococcus aureus [2], 0.78 µg/mL (≈ 1.36 µM); in the test on Staphylococcus aureus [3] it was 0.78 µg/mL (≈ 1.36 µM); with Staphylococcus aureus [4], 0.78 µg/mL (≈ 1.36 µM). In addition, the MIC with Staphylococcus aureus [5], in the test on Staphylococcus aureus [6] and in the test with Enterococcus faecium was 0.78 µg/mL (≈ 1.36 µM) each time.
As to `O=C(O)c1ccc(-n2cc(CNc3cc(Cl)cc(Cl)c3)c(-c3ccc(C(F)(F)F)cc3)n2)cc1`, the MIC came to 0.78 µg/mL (≈ 1.54 µM) with Bacillus subtilis; 1.56 µg/mL (≈ 3.08 µM) in the test with Enterococcus faecalis; 0.78 µg/mL (≈ 1.54 µM) in test [1]; 0.78 µg/mL (≈ 1.54 µM) in the test with Staphylococcus aureus [2]; 0.78 µg/mL (≈ 1.54 µM) in the test on Staphylococcus aureus [3]; 0.78 µg/mL (≈ 1.54 µM) in the test on Staphylococcus aureus [4]. In addition, the MIC in the test on Staphylococcus aureus [5], in the test on Staphylococcus aureus [6] and with Enterococcus faecium was 0.78 µg/mL (≈ 1.54 µM) throughout.
Take `O=C(O)c1ccc(-n2cc(CNc3ccccc3)c(-c3ccc(C(F)(F)F)cc3)n2)cc1`: the MIC amounted to 3.12 µg/mL (≈ 7.13 µM) in the test with Bacillus subtilis; 25 µg/mL (≈ 57.2 µM) in the test on Enterococcus faecalis; 12.5 µg/mL (≈ 28.6 µM) in test [1]; 6.25 µg/mL (≈ 14.3 µM) in the test on Staphylococcus aureus [2]; 12.5 µg/mL (≈ 28.6 µM) with Staphylococcus aureus [3]; 6.25 µg/mL (≈ 14.3 µM) in the test on Staphylococcus aureus [4]. Moreover, the MIC was 6.25 µg/mL (≈ 14.3 µM) in the test with Staphylococcus aureus [5], 12.5 µg/mL (≈ 28.6 µM) in the test with Staphylococcus aureus [6] and 6.25 µg/mL (≈ 14.3 µM) with Enterococcus faecium.
Take `O=C(O)c1ccc(-n2cc(CNc3cccc(Br)c3)c(-c3ccc(C(F)(F)F)cc3)n2)cc1`: the MIC was determined as 0.78 µg/mL (≈ 1.51 µM) in the test on Bacillus subtilis; 6.25 µg/mL (≈ 12.1 µM) with Enterococcus faecalis; 3.12 µg/mL (≈ 6.04 µM) in test [1]; 0.78 µg/mL (≈ 1.51 µM) in the test with Staphylococcus aureus [2]; 0.78 µg/mL (≈ 1.51 µM) with Staphylococcus aureus [3]; 0.78 µg/mL (≈ 1.51 µM) with Staphylococcus aureus [4]. Also, the MIC was found to be 1.56 µg/mL (≈ 3.02 µM) in the test on Staphylococcus aureus [5], 0.78 µg/mL (≈ 1.51 µM) with Staphylococcus aureus [6] and 1.56 µg/mL (≈ 3.02 µM) with Enterococcus faecium.
On to `O=C(O)c1ccc(-n2cc(CNc3cccc(C(F)(F)F)c3)c(-c3ccc(C(F)(F)F)cc3)n2)cc1`, for which the MIC in the test on Bacillus subtilis was 0.78 µg/mL (≈ 1.54 µM); with Enterococcus faecalis it was 6.25 µg/mL (≈ 12.4 µM); in test [1] it was 1.56 µg/mL (≈ 3.09 µM); with Staphylococcus aureus [2] it was 0.78 µg/mL (≈ 1.54 µM); in the test with Staphylococcus aureus [3] it was 1.56 µg/mL (≈ 3.09 µM); in the test on Staphylococcus aureus [4], 0.78 µg/mL (≈ 1.54 µM). Moreover, the MIC with Staphylococcus aureus [5] came to 0.38 µg/mL (≈ 0.752 µM); in the test on Staphylococcus aureus [6], 1.56 µg/mL (≈ 3.09 µM); with Enterococcus faecium, 1.56 µg/mL (≈ 3.09 µM).
For the molecule `O=C(O)c1ccc(-n2cc(CNc3cc(F)c(F)c(F)c3)c(-c3ccc(C(F)(F)F)cc3)n2)cc1`, the MIC stood at 0.78 µg/mL (≈ 1.59 µM) in the test on Bacillus subtilis; 1.56 µg/mL (≈ 3.17 µM) with Enterococcus faecalis; 1.56 µg/mL (≈ 3.17 µM) in test [1]; 0.78 µg/mL (≈ 1.59 µM) in the test on Staphylococcus aureus [2]; 0.78 µg/mL (≈ 1.59 µM) in the test on Staphylococcus aureus [3]; 0.78 µg/mL (≈ 1.59 µM) with Staphylococcus aureus [4]. Also, the MIC in the test with Staphylococcus aureus [5], in the test on Staphylococcus aureus [6] and in the test with Enterococcus faecium was 0.78 µg/mL (≈ 1.59 µM) in each case.
`O=C(O)c1ccc(-n2cc(CNc3cc(C(F)(F)F)ccc3F)c(-c3ccc(C(F)(F)F)cc3)n2)cc1`: the MIC with Bacillus subtilis came to 0.78 µg/mL (≈ 1.49 µM); with Enterococcus faecalis, 6.25 µg/mL (≈ 11.9 µM); in test [1], 3.12 µg/mL (≈ 5.96 µM); with Staphylococcus aureus [2] it was 0.78 µg/mL (≈ 1.49 µM); in the test with Staphylococcus aureus [3], 0.78 µg/mL (≈ 1.49 µM); in the test on Staphylococcus aureus [4] it was 1.56 µg/mL (≈ 2.98 µM). Further, the MIC was determined as 0.78 µg/mL (≈ 1.49 µM) with Staphylococcus aureus [5], 1.56 µg/mL (≈ 2.98 µM) with Staphylococcus aureus [6] and 1.56 µg/mL (≈ 2.98 µM) with Enterococcus faecium.
As for `O=C(O)c1ccc(-n2cc(CNc3ccc(Cl)c(C(F)(F)F)c3)c(-c3ccc(C(F)(F)F)cc3)n2)cc1`, the MIC (in the test on Bacillus subtilis; with Enterococcus faecalis; in test [1]; with Staphylococcus aureus [2]; in the test with Staphylococcus aureus [3]; with Staphylococcus aureus [4]) was 0.78 µg/mL (≈ 1.44 µM) in each case. Further, the MIC in the test on Staphylococcus aureus [5], in the test on Staphylococcus aureus [6] and with Enterococcus faecium was 0.78 µg/mL (≈ 1.44 µM) throughout.
For `O=C(O)c1ccc(-n2cc(CNc3cc(F)c(C(F)(F)F)cc3F)c(-c3ccc(C(F)(F)F)cc3)n2)cc1`, the MIC with Bacillus subtilis stood at 0.78 µg/mL (≈ 1.44 µM); in the test on Enterococcus faecalis, 1.56 µg/mL (≈ 2.88 µM); in the test on Staphylococcus aureus [2], 0.78 µg/mL (≈ 1.44 µM); in the test on Staphylococcus aureus [3], 0.78 µg/mL (≈ 1.44 µM); with Staphylococcus aureus [4] it was 0.78 µg/mL (≈ 1.44 µM); with Staphylococcus aureus [5], 0.78 µg/mL (≈ 1.44 µM). Besides, the MIC in the test with Staphylococcus aureus [6] and with Enterococcus faecium was 0.78 µg/mL (≈ 1.44 µM) in each case.
On to `O=C(O)c1ccc(-n2cc(CNc3ccc(F)c(F)c3)c(-c3ccc(C(F)(F)F)cc3)n2)cc1`, for which the MIC was 12.5 µg/mL (≈ 26.4 µM) with Enterococcus faecalis; 6.25 µg/mL (≈ 13.2 µM) in [1]; 1.56 µg/mL (≈ 3.3 µM) in the test with Staphylococcus aureus [2]; 1.56 µg/mL (≈ 3.3 µM) with Staphylococcus aureus [3]; 1.56 µg/mL (≈ 3.3 µM) in the test with Staphylococcus aureus [4]; 0.78 µg/mL (≈ 1.65 µM) in the test with Staphylococcus aureus [5]. For the same molecule, the MIC in the test on Staphylococcus aureus [6] was found to be 1.56 µg/mL (≈ 3.3 µM); in the test with Enterococcus faecium it was 3.12 µg/mL (≈ 6.59 µM).
For `O=C(O)c1ccc(-n2cc(CNc3ccc(Br)c(Cl)c3F)c(-c3ccc(C(F)(F)F)cc3)n2)cc1`, in the test with Enterococcus faecalis, the MIC was found to be 0.78 µg/mL (≈ 1.37 µM).
